Reference: ChEMBL document CHEMBL2046381, “Defining the mechanism of action and enzymatic selectivity of psammaplin A against its epigenetic targets” (J Med Chem, 2012)
Active and inactive are the calls of the source.

Each compound was assayed against T1, Protein deacetylase HDAC6 (Homo sapiens, UniProt Q9UBN7) (assay: Inhibition of human recombinant HDAC6 using Boc-lys(Ac)-AMC as substrate preincubated for 20 mins with substrate measured after 60 mins by fluorescence analysis). Details: not given.
T1 sequence (Q9UBN7 whole entry): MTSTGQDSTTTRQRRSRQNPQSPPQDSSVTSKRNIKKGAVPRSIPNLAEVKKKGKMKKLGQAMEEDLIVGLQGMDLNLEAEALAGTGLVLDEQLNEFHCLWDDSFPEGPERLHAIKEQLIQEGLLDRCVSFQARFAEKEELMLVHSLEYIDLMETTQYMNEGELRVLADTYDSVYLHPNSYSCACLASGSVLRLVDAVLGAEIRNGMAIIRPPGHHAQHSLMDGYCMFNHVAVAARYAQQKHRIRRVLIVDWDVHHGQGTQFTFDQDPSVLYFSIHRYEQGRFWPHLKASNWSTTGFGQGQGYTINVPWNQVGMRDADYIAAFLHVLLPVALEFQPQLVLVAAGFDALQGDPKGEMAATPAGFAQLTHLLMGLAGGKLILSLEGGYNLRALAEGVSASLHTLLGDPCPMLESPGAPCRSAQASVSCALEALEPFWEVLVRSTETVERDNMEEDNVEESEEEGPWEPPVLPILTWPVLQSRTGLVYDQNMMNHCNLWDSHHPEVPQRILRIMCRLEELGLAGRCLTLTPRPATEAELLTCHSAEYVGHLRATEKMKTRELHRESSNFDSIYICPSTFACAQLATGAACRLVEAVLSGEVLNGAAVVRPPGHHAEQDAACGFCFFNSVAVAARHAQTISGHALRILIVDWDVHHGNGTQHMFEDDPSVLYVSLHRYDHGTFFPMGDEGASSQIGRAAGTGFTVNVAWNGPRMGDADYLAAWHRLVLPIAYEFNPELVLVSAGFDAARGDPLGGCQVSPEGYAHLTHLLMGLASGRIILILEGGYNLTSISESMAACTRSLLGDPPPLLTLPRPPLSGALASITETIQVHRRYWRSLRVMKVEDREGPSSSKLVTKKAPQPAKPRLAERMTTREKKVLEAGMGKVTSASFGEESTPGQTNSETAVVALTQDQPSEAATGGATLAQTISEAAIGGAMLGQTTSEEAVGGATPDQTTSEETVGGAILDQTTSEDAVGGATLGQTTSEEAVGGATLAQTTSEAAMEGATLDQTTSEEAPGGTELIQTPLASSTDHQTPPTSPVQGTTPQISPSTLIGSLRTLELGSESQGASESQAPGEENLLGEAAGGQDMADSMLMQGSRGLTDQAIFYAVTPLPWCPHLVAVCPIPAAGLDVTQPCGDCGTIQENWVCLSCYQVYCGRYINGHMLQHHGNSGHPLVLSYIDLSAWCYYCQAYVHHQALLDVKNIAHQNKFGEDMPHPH

SMILES | IC50
COc1cc(C/C(=N\O)C(=O)NCCS)ccc1SC | 1400 nM
COc1ccc(C/C(=N\O)C(=O)NCCS)cc1OC | 2700 nM
CN(C)c1ccc(C/C(=N\O)C(=O)NCCS)cc1Br | 700 nM
CSCCNC(=O)C(=O)Cc1ccc(O)c(Br)c1 | 30000 nM
O=C(NCCS)/C(Cc1cc(Br)cc([N+](=O)[O-])c1)=N/O | 740 nM
COc1ccc(C/C(=N\O)C(=O)NCCS)cc1I | 240 nM
O=C(CCc1ccc(O)c(Br)c1)NCCSSCCNC(=O)CCc1ccc(O)c(Br)c1 | 20200 nM
COc1ccc(C/C(=N\O)C(=O)NCCSSCCNC(=O)/C(Cc2ccc(OC)c(Br)c2)=N/O)cc1Br | 2000 nM
COc1ccc(CC(=O)C(=O)NCCSC)cc1Br | > 50000 nM
CO/N=C(\Cc1ccc(OC)c(Br)c1)C(=O)NCCS | 2700 nM
COc1ccc(C/C(=N\N)C(=O)NCCSSCCNC(=O)/C(Cc2ccc(OC)c(Br)c2)=N/N)cc1Br | > 50000 nM
O=C(NCCS)/C(Cc1cc(Br)c(O)c(Br)c1)=N/O | 790 nM
COc1ccc(C/C(=N\N)C(=O)NCCS)cc1Br | 320 nM
CO/N=C(\Cc1ccc(OC)c(Br)c1)C(=O)NCCSSCCNC(=O)/C(Cc1ccc(OC)c(Br)c1)=N/OC | > 50000 nM
CSc1ccc(C/C(=N\O)C(=O)NCCS)cc1Br | 190 nM
CSc1ccc(C/C(=N\O)C(=O)NCCS)cc1 | 1300 nM
COc1ccc(C/C(=N\N)C(=O)NCCSC)cc1Br | > 50000 nM
COc1ccc(CC(=O)C(=O)NCCS)cc1Br | 250 nM
O=C(NCCS)/C(Cc1ccc(F)cc1)=N/O | 2900 nM
CO/N=C(\Cc1ccc(OC)c(Br)c1)C(=O)NCCSC | > 50000 nM
COc1ccc(CC(=O)C(=O)NCCSSCCNC(=O)C(=O)Cc2ccc(OC)c(Br)c2)cc1Br | 8000 nM

What follows are compounds tested against Histone deacetylase 1 (Homo sapiens, UniProt Q13547) (assay: Inhibition of human recombinant HDAC1 using Boc-lys(Ac)-AMC as substrate preincubated for 20 mins with substrate measured after 60 mins by fluorescence analysis). Details: not given.
Sequence of Histone deacetylase 1 (Q13547 whole entry): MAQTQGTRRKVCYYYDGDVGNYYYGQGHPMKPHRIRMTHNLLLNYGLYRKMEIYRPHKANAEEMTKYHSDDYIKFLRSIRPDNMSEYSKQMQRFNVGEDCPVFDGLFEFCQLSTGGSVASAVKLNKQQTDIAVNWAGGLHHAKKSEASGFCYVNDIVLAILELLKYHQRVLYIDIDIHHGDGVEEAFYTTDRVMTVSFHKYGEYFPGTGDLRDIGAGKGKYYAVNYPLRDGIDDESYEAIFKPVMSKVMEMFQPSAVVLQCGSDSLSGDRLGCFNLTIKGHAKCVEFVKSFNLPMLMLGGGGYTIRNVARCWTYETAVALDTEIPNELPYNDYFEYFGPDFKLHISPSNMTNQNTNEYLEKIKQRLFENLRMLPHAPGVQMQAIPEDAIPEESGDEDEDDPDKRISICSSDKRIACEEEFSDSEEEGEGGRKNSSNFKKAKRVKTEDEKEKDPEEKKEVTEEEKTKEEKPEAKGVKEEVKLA

SMILES | IC50
COc1cc(C/C(=N\O)C(=O)NCCS)ccc1SC | 0.6 nM
COc1ccc(C/C(=N\O)C(=O)NCCS)cc1OC | 3 nM
CN(C)c1ccc(C/C(=N\O)C(=O)NCCS)cc1Br | 4 nM
CSCCNC(=O)C(=O)Cc1ccc(O)c(Br)c1 | 7300 nM
O=C(NCCS)/C(Cc1cc(Br)cc([N+](=O)[O-])c1)=N/O | 5 nM
COc1ccc(C/C(=N\O)C(=O)NCCS)cc1I | 1 nM
O=C(CCc1ccc(O)c(Br)c1)NCCSSCCNC(=O)CCc1ccc(O)c(Br)c1 | > 50000 nM
COc1ccc(C/C(=N\O)C(=O)NCCSSCCNC(=O)/C(Cc2ccc(OC)c(Br)c2)=N/O)cc1Br | 43 nM
COc1ccc(CC(=O)C(=O)NCCSC)cc1Br | > 50000 nM
CO/N=C(\Cc1ccc(OC)c(Br)c1)C(=O)NCCS | 15 nM
COc1ccc(C/C(=N\N)C(=O)NCCSSCCNC(=O)/C(Cc2ccc(OC)c(Br)c2)=N/N)cc1Br | 3000 nM
O=C(NCCS)/C(Cc1cc(Br)c(O)c(Br)c1)=N/O | 0.2 nM
COc1ccc(C/C(=N\N)C(=O)NCCS)cc1Br | 6 nM
CO/N=C(\Cc1ccc(OC)c(Br)c1)C(=O)NCCSSCCNC(=O)/C(Cc1ccc(OC)c(Br)c1)=N/OC | 220 nM
CSc1ccc(C/C(=N\O)C(=O)NCCS)cc1Br | 0.48 nM
CSc1ccc(C/C(=N\O)C(=O)NCCS)cc1 | 2 nM
COc1ccc(C/C(=N\N)C(=O)NCCSC)cc1Br | 12600 nM
COc1ccc(CC(=O)C(=O)NCCS)cc1Br | 1100 nM
O=C(NCCS)/C(Cc1ccc(F)cc1)=N/O | 7 nM
CO/N=C(\Cc1ccc(OC)c(Br)c1)C(=O)NCCSC | > 50000 nM
COc1ccc(CC(=O)C(=O)NCCSSCCNC(=O)C(=O)Cc2ccc(OC)c(Br)c2)cc1Br | 9000 nM

These compounds were tested against T2, Histone deacetylase-like amidohydrolase (Alcaligenes sp. (strain DSM 11172) (Bordetella sp. (strain FB188))) (UniProt Q70I53) (assay: Inhibition of Bordetella sp. (strain FB188) N-terminus His-tagged HDAH expressed in Escherichia coli BL21 (DE3) up to 100 uM). Details: Alcaligenaceae bacterium FB188.
T2 sequence (whole entry): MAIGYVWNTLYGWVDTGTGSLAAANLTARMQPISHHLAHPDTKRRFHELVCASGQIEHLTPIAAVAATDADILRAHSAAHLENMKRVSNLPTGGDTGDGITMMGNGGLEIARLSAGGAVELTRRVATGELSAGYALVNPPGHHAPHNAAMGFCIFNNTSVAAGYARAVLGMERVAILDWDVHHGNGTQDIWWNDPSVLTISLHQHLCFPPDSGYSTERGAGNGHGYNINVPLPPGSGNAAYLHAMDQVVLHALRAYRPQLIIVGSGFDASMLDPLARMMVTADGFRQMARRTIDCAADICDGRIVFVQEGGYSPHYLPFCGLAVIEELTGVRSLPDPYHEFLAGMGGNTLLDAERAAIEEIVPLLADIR
Procedure, shortened: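 Recombinant N-terminal His6-tagged HDAH from Bordetella strain FB188, expressed in E. coli BL21, purified on zinc-loaded His-Trap column, eluted with 500 mM imidazole, dialyzed into assay buffer (>98% pure by SDS-PAGE). Tested directly against compounds; thiols generated in situ from disulfides with TCEP.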

SMILES | inhibition
COc1cc(C/C(=N\O)C(=O)NCCS)ccc1SC | inactive
COc1ccc(C/C(=N\O)C(=O)NCCS)cc1OC | inactive
CN(C)c1ccc(C/C(=N\O)C(=O)NCCS)cc1Br | inactive
CSCCNC(=O)C(=O)Cc1ccc(O)c(Br)c1 | inactive
O=C(NCCS)/C(Cc1cc(Br)cc([N+](=O)[O-])c1)=N/O | inactive
COc1ccc(C/C(=N\O)C(=O)NCCS)cc1I | inactive
O=C(CCc1ccc(O)c(Br)c1)NCCSSCCNC(=O)CCc1ccc(O)c(Br)c1 | inactive
COc1ccc(CC(=O)C(=O)NCCSC)cc1Br | inactive
CO/N=C(\Cc1ccc(OC)c(Br)c1)C(=O)NCCS | inactive
COc1ccc(C/C(=N\N)C(=O)NCCSSCCNC(=O)/C(Cc2ccc(OC)c(Br)c2)=N/N)cc1Br | inactive
O=C(NCCS)/C(Cc1cc(Br)c(O)c(Br)c1)=N/O | inactive
COc1ccc(C/C(=N\N)C(=O)NCCS)cc1Br | inactive
CO/N=C(\Cc1ccc(OC)c(Br)c1)C(=O)NCCSSCCNC(=O)/C(Cc1ccc(OC)c(Br)c1)=N/OC | inactive
CSc1ccc(C/C(=N\O)C(=O)NCCS)cc1Br | inactive
CSc1ccc(C/C(=N\O)C(=O)NCCS)cc1 | inactive
COc1ccc(C/C(=N\N)C(=O)NCCSC)cc1Br | inactive
COc1ccc(CC(=O)C(=O)NCCS)cc1Br | inactive
O=C(NCCS)/C(Cc1ccc(F)cc1)=N/O | inactive
CO/N=C(\Cc1ccc(OC)c(Br)c1)C(=O)NCCSC | inactive
COc1ccc(CC(=O)C(=O)NCCSSCCNC(=O)C(=O)Cc2ccc(OC)c(Br)c2)cc1Br | inactive

The compounds below were run against DNA (cytosine-5)-methyltransferase 1 (Homo sapiens, UniProt P26358) (assay: Inhibition of full length N-terminal His6-tagged human DNMT1 at 120 uM after 1 hr by fluorescence analysis). Details: not given.
Procedure, shortened: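 Baculovirus-expressed DNMT1 (80 nM final) with SAM (10 μM final) and hemimethylated hairpin oligo (125 nM final) in MOPS buffer pH 6.5 with 1 mM DTT, 1 h room temperature. Stopped with Gla1 plus 125 μM SAH, developed 7 h; fluorescence Ex 485/Em 520 nm. Thiols made in situ by TCEP reduction; no SAM as full-inhibition control.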

Sequence of DNA (cytosine-5)-methyltransferase 1 (P26358 whole entry): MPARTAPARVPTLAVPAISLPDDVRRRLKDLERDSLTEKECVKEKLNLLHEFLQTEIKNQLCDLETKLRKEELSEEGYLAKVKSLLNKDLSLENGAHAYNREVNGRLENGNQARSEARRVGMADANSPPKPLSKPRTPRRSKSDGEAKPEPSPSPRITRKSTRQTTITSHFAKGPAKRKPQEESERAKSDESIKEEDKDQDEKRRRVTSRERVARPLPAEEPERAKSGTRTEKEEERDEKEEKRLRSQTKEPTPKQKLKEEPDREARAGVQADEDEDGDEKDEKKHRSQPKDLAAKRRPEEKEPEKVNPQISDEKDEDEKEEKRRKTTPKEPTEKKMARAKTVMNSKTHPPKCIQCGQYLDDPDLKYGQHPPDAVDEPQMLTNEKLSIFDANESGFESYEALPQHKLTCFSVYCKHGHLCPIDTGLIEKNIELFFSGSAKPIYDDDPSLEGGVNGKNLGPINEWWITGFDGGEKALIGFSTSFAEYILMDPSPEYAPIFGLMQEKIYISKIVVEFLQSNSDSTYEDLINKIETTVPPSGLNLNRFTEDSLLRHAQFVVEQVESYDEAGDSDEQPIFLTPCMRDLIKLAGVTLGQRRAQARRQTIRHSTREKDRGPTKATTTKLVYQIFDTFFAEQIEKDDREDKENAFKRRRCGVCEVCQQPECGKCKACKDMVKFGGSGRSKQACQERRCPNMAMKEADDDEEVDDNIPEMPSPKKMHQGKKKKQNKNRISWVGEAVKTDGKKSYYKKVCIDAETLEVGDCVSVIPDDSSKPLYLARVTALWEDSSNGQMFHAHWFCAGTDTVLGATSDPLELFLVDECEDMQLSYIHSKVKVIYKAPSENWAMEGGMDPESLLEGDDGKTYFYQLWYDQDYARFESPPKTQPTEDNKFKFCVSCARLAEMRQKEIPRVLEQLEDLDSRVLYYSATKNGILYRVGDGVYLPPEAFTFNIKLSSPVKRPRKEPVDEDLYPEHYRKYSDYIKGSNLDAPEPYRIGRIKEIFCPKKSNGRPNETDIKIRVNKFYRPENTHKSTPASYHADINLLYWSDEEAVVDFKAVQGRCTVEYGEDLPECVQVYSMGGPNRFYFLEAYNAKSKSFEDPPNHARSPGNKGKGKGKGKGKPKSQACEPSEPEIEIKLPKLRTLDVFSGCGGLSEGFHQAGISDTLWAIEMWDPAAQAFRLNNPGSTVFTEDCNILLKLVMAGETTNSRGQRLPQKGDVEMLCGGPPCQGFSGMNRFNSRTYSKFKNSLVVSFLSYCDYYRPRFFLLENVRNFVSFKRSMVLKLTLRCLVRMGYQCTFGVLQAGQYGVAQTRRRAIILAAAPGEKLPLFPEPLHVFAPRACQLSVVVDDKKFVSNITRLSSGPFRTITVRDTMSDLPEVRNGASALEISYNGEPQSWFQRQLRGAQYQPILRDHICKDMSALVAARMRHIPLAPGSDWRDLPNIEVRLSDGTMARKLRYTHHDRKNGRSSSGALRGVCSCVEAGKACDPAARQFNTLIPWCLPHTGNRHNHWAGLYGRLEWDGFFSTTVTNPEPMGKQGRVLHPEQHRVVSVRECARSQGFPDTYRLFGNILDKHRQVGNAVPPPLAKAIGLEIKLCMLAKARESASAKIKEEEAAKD

SMILES | inhibition
COc1ccc(C/C(=N\O)C(=O)NCCS)cc1OC | inactive
CN(C)c1ccc(C/C(=N\O)C(=O)NCCS)cc1Br | inactive
O=C(NCCS)/C(Cc1cc(Br)cc([N+](=O)[O-])c1)=N/O | inactive
COc1ccc(C/C(=N\O)C(=O)NCCS)cc1I | inactive
CO/N=C(\Cc1ccc(OC)c(Br)c1)C(=O)NCCS | inactive
O=C(NCCS)/C(Cc1cc(Br)c(O)c(Br)c1)=N/O | inactive
CSc1ccc(C/C(=N\O)C(=O)NCCS)cc1Br | inactive
CSc1ccc(C/C(=N\O)C(=O)NCCS)cc1 | inactive
O=C(NCCS)/C(Cc1ccc(F)cc1)=N/O | inactive

Each compound was assayed on A549 (assay: Growth inhibition of human A549 cells after 96 hrs by sulphorhodamine B assay). Details: A549, 96 h.
Type: functional
Procedure, shortened: (§1)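 SRB growth assay; MCF7 and WI38 seeded 4000 cells/well, A549 2000 cells/well, attached overnight, then exposed to freshly made drug solutions (0.1 to 50 μM) for 96 h. Fixed with cold 10% TCA, stained with 0.4% SRB; absorbance at 540 nm as percent of untreated control, IC50 from mean absorbance.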

SMILES | GI50
CSCCNC(=O)C(=O)Cc1ccc(O)c(Br)c1 | > 50000 nM

Each compound was assayed on MCF7 (assay: Growth inhibition of human MCF7 cells after 96 hrs by sulphorhodamine B assay). Details: MCF7, 96 h.
Type: functional
Procedure, shortened: as §1

SMILES | GI50
CSCCNC(=O)C(=O)Cc1ccc(O)c(Br)c1 | 18300 nM
